From ChEMBL document CHEMBL1137728, “Synthesis of novel thiazolone-based compounds containing pyrazoline moiety and evaluation of their anticancer activity” (2009) come the findings set out here.

What all share (assay type): functional
For one assay, the system named is HT-29. The experiment in a line: Growth inhibition of human HT-29 cells after 48 hrs by SRB assay. Conditions: HT-29, 48 h. Summed up:
(§1)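 NCI five-dose screen across about 60 human tumour cell lines, at 10-fold dilutions from 10^-4 to 10^-8 M with 48 h continuous exposure, read by SRB. Percent growth used time-zero, untreated control and treated absorbances. GI50 was the concentration giving 50% lower net protein increase than controls. Values beyond the tested range were reported as more or less than the maximum or minimum concentration.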
For orientation: In SRB staining, fixed cells bind dye roughly in proportion to their protein.

The subject of another assay is SNB-75. The assay can be described thus: Growth inhibition of human SNB75 cells after 48 hrs by SRB assay. The settings on record: SNB-75, 48 h; for TGI: read-out: pTGI (converted). Put shortly: as §1
In a further assay the test system is SK-MEL-28. The experiment in a line: Growth inhibition of human SK-MEL-28 cells after 48 hrs by SRB assay. Conditions: SK-MEL-28, 48 h. Put shortly:
as §1

Assay [1] deals with SK-MEL-5. The experiment in a line: Growth inhibition of human SK-MEL-5 cells after 48 hrs by SRB assay. Conditions: SK-MEL-5, 48 h; for TGI: read-out: pTGI (converted). Put shortly:
as §1

The test system of the next assay is UACC-62. The experiment in a line: Growth inhibition of human UACC62 cells after 48 hrs by SRB assay. The settings on record: UACC-62, 48 h. Put shortly:
as §1

The test system of assay [2] is SK-MEL-5. The experiment in a line: Anticancer activity against human SK-MEL-5 cells assessed as cell growth at 10 uM after 48 hrs by SRB assay. Conditions: SK-MEL-5, 48 h, read-out: Activity. Summed up:
(§2)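 US NCI one-dose screen across about 60 human tumour cell lines. A single concentration of 10^-5 M was applied with 48 h continuous exposure. The end point was sulforhodamine B protein staining, read spectrophotometrically. Results are given as percent growth of treated cells relative to untreated controls.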

Assay [3] can be described thus: Anticancer activity against human NCI60 cells assessed as cell growth at 10 uM after 48 hrs by SRB assay. The settings on record: NCI60, 48 h, read-out: Activity. Put shortly: as §2
In another assay the test system is HL-60(TB). The assay can be described thus: Growth inhibition of human HL-60(TB) cells after 48 hrs by SRB assay. Conditions: HL-60, 48 h. Summed up:
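Five-dose NCI-60 assay at 10-fold dilutions, 10^-4 to 10^-8 M, 48 h continuous exposure; SRB protein staining. Absorbance at time zero, untreated control and each concentration gives percent growth. GI50 is the concentration giving 50% lower net protein increase than controls. Values beyond the range tested are reported as above or below the extreme concentration.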

Assay [4] in a line: Growth inhibition of human […] cells after 48 hrs by SRB assay. The settings on record: for TGI: read-out: pTGI (converted). Summed up: as §1
Another assay concerns SR. The assay can be described thus: Anticancer activity against human SR cells assessed as cell growth at 10 uM after 48 hrs by SRB assay. The settings on record: read-out: Activity. Put shortly: as §2
The next assay deals with LOX IMVI. The assay can be described thus: Growth inhibition of human LOXIMVI cells after 48 hrs by SRB assay. Conditions: for TGI: read-out: pTGI (converted). Summed up:
as §1

Assay [5] relates to CCRF-CEM. The experiment in a line: Anticancer activity against human CCRF-CEM cells assessed as cell growth at 10 uM after 48 hrs by SRB assay. Conditions: read-out: Activity. Put shortly: as §2
In the next assay the test system is HCT-15. The assay can be described thus: Growth inhibition of human HCT15 cells after 48 hrs by SRB assay. Conditions: HCT-15, 48 h. Summed up: as §1
Another assay deals with KM12. The experiment in a line: Growth inhibition of human KM12 cells after 48 hrs by SRB assay. Conditions: KM12, 48 h. Put shortly:
as §1

The next assay concerns SF-268. The experiment in a line: Growth inhibition of human SF268 cells after 48 hrs by SRB assay. The settings on record: SF-268, 48 h. Summed up:
as §1

A further assay relates to SNB-19. The assay can be described thus: Growth inhibition of human SNB19 cells after 48 hrs by SRB assay. The settings on record: SNB-19, 48 h. Put shortly:
as §1

A further assay deals with U-251. The assay can be described thus: Growth inhibition of human U251 cells after 48 hrs by SRB assay. The settings on record: U-251, 48 h. Summed up: as §1
For another assay, the system named is Malme-3M. The experiment in a line: Growth inhibition of human MALME-3M cells after 48 hrs by SRB assay. Summed up:
as §1

The subject of another assay is IGROV-1. The assay can be described thus: Growth inhibition of human IGROV1 cells after 48 hrs by SRB assay. Conditions: IGROV-1, 48 h. Put shortly: as §1
A further assay has as its system OVCAR-3. The experiment in a line: Growth inhibition of human OVCAR-3 cells after 48 hrs by SRB assay. Conditions: OVCAR-3, 48 h. Summed up:
as §1

The subject of the next assay is ACHN. The experiment in a line: Growth inhibition of human ACHN cells after 48 hrs by SRB assay. Put shortly:
as §1

The subject of another assay is CAKI-1. The experiment in a line: Growth inhibition of human Caki1 cells after 48 hrs by SRB assay. The settings on record: CAKI-1, 48 h. Summed up: as §1
A further assay has as its system SN12C. The assay can be described thus: Growth inhibition of human SN12C cells after 48 hrs by SRB assay. Summed up:
as §1

The subject of the next assay is TK-10. The experiment in a line: Growth inhibition of human TK10 cells after 48 hrs by SRB assay. Conditions: TK-10, 48 h. Put shortly: as §1
Another assay deals with UO-31. The experiment in a line: Growth inhibition of human UO31 cells after 48 hrs by SRB assay. The settings on record: UO-31, 48 h. Summed up:
as §1

The test system of assay [6] is DU-145. The assay can be described thus: Growth inhibition of human DU145 cells after 48 hrs by SRB assay. The settings on record: DU-145, 48 h. Put shortly: as §1
In the next assay the test system is MCF7. The experiment in a line: Growth inhibition of human MCF7 cells after 48 hrs by SRB assay. Conditions: MCF7, 48 h. Summed up: as §1
Another assay concerns MDA-MB-231. The assay can be described thus: Growth inhibition of human MDA-MB-231 cells after 48 hrs by SRB assay. The settings on record: MDA-MB-231, 48 h. Put shortly:
as §1

Assay [7] can be described thus: Growth inhibition of human Hs 578T cells after 48 hrs by SRB assay. Put shortly:
as §1

A further assay concerns MDA-MB-435. The assay can be described thus: Growth inhibition of human MDA-MB-435 cells after 48 hrs by SRB assay. Conditions: MDA-MB-435, 48 h. Put shortly: as §1
The test system of another assay is T47D. The experiment in a line: Growth inhibition of human T47D cells after 48 hrs by SRB assay. Put shortly:
as §1

Assay [8] relates to DU-145. The experiment in a line: Anticancer activity against human DU145 cells assessed as cell growth at 10 uM after 48 hrs by SRB assay. The settings on record: DU-145, 48 h, read-out: Activity. Put shortly: as §2
Assay [9] has as its system CCRF-CEM. The experiment in a line: Growth inhibition of human CCRF-CEM cells after 48 hrs by SRB assay. Put shortly:
as §1

The next assay has as its system MOLT-4. The assay can be described thus: Growth inhibition of human MOLT4 cells after 48 hrs by SRB assay. Conditions: MOLT-4, 48 h. Summed up:
as §1

The next assay deals with HOP-62. The experiment in a line: Growth inhibition of human HOP62 cells after 48 hrs by SRB assay. The settings on record: HOP-62, 48 h. Summed up: as §1
A further assay deals with NCI-H460. The assay can be described thus: Growth inhibition of human NCI-H460 cells after 48 hrs by SRB assay. Conditions: NCI-H460, 48 h, read-out: pTGI (converted). Put shortly:
as §1

Another assay relates to HCT-116. The experiment in a line: Growth inhibition of human HCT116 cells after 48 hrs by SRB assay. Conditions: HCT-116, 48 h. Put shortly:
as §1

As for `O=C1N=C(N2N=C(c3ccccc3)CC2c2ccccc2O)/C(=C/c2ccc(O)cc2)S1` (stereo not drawn), the GI50 in the assay on HT-29 is 1910 nM; with SNB-75, 1950 nM; in the assay with SK-MEL-28, 1780 nM; with SK-MEL-5 [1] it was 1700 nM; in the assay on UACC-62, 1700 nM; in the assay with HL-60(TB), 1660 nM. For the same compound, growth in [4] was halved (GI50) at 1860 nM. The TGI was 5250 nM with SNB-75; 3310 nM in the assay on SK-MEL-5 [1]; 3310 nM in the assay on UACC-62 (read-out: pTGI (converted)); 4900 nM in the assay with HL-60(TB) (read-out: pTGI (converted)); 4470 nM in [4]. The growth at 10 µM in the assay on SK-MEL-5 [2] was -96.3%; in assay [3], 1.13%.

Regarding `O=C1N=C(N2N=C(c3ccccc3)CC2c2ccccc2O)S/C1=C\c1ccccc1Cl` (stereo not drawn), the growth at 10 µM in assay [3] was found to be 102%; in the assay on SR, 45.6%.

Consider `O=C1N=C(N2N=C(c3ccccc3)CC2c2ccccc2O)/C(=C/c2ccc(Cl)cc2)S1` (stereo not drawn), for which, in the assay on LOX IMVI, it took 1860 nM to inhibit growth by half (GI50) and the TGI was 3550 nM.

Regarding `O=C1N=C(N2N=C(c3ccccc3)CC2c2ccccc2O)CS1` (stereo not drawn), the growth at 10 µM is 83.6% in assay [3] and -5.39% in the assay with CCRF-CEM [5].

Turning to `COc1cc(/C=C2/SC(N3N=C(c4ccccc4)CC3c3ccccc3O)=NC2=O)cc(OC)c1O` (stereo not drawn), the GI50 with HCT-15 is 1230 nM; with HT-29 it was 427 nM; in the assay with KM12, 1820 nM; with SF-268, 1860 nM; with SNB-19, 1780 nM; with SNB-75, 1740 nM. Also, the 50% growth inhibitory concentration (GI50) in the assay on U-251 is 1510 nM; in the assay on LOX IMVI, 1550 nM; in the assay with Malme-3M, 2000 nM; in the assay on SK-MEL-5 [1], 1910 nM; in the assay with IGROV-1 it was 1580 nM; in the assay on OVCAR-3 it was 1410 nM. Moreover, the GI50 with ACHN was 1170 nM; with CAKI-1, 1020 nM; in the assay with SN12C it was 1580 nM; in the assay on TK-10, 1780 nM; with UO-31, 1910 nM; in the assay with DU-145 [6], 1550 nM. Moreover, the GI50 with MCF7 is 1950 nM; in the assay on MDA-MB-231, 1450 nM; in [7], 1380 nM; in the assay with MDA-MB-435 it was 1820 nM; in the assay with T47D, 1780 nM; with CCRF-CEM [9], 2000 nM. The GI50 with MOLT-4 was 1700 nM; in assay [4], 1700 nM; with HOP-62, 759 nM; in the assay with HCT-116 it was 1550 nM. Also, the TGI is 2690 nM in the assay on HCT-15 (read-out: pTGI (converted)); 2820 nM in the assay on HT-29 (read-out: pTGI (converted)); 3630 nM in the assay on KM12 (read-out: pTGI (converted)); 4470 nM with SF-268 (read-out: pTGI (converted)); 3720 nM with SNB-19 (read-out: pTGI (converted)); 4270 nM in the assay on SNB-75. The TGI with U-251 (read-out: pTGI (converted)) was 2820 nM; with LOX IMVI, 2950 nM; with Malme-3M (read-out: pTGI (converted)) it was 4900 nM; in the assay on SK-MEL-5 [1] it was 10500 nM; with IGROV-1 (read-out: pTGI (converted)), 2880 nM; with OVCAR-3 (read-out: pTGI (converted)), 2820 nM. Moreover, the TGI with ACHN (read-out: pTGI (converted)) is 10200 nM; in the assay with CAKI-1 (read-out: pTGI (converted)), 3240 nM; with SN12C (read-out: pTGI (converted)), 4900 nM; in the assay on TK-10 (read-out: pTGI (converted)), 3980 nM; with UO-31 (read-out: pTGI (converted)), 4270 nM; with DU-145 [6] (read-out: pTGI (converted)), 3090 nM. Moreover, the TGI in the assay on MCF7 (read-out: pTGI (converted)) was 4900 nM; in the assay with MDA-MB-231 (read-out: pTGI (converted)) it was 3020 nM; in assay [7] (read-out: pTGI (converted)), 3720 nM; in the assay with MDA-MB-435 (read-out: pTGI (converted)), 3630 nM; in the assay with T47D (read-out: pTGI (converted)), 3980 nM; in the assay on CCRF-CEM [9] (read-out: pTGI (converted)), 5620 nM. In addition, the TGI was 6920 nM in assay [4], 15500 nM in the assay on HOP-62 (read-out: pTGI (converted)), 3310 nM with NCI-H460 and 2950 nM in the assay with HCT-116 (read-out: pTGI (converted)). For the same compound, the figures for the growth at 10 µM (in assay [3]; in the assay with DU-145 [8]) were 42.6% and -57%, respectively.

Usually GI50 stands for the concentration that inhibits growth by half. A low value points to more potent growth inhibition.
